ChEMBL document CHEMBL1123503, “Synthesis and biological activity of 3-amino-5-(3,5-diamino-6-chloropyrazin-2-yl)-1,2,4-oxadiazole: an amiloride prodrug” (1986)
Where “and” joins values, the source holds several entries; their conditions need not be identical. Equal values may be shown once.

Experiments:
[1] = test system: Rattus norvegicus; experiment: Compound was evaluated for diuretic activity determined by the ability to induce electrolytic excretion (K+) at a time period of 0-24 hr for dose 3 mg/kg; type: functional, Urine
How it was run: (§1)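 Female Sprague-Dawley rats weighing 160-170 g were dosed orally at 3, 9, 27 or 81 mg/kg, housed three per cage, with three cages per dose. Urinary Na+, K+ and Cl- (mequiv × 100) and urine volume (mL) were measured over 0-5 h and 0-24 h after dosing. A placebo group was run alongside.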

[2] = test system: Rattus norvegicus; experiment: Compound was evaluated for diuretic activity determined by the ability to induce electrolytic excretion (K+) at a time period of 0-24 hr for dose 81 mg/kg; type: functional, Urine; design: unit: mequiv × 100; how it was run: as §1
[3] = test system: Rattus norvegicus; experiment: Compound was evaluated for diuretic activity determined by the ability to induce electrolytic excretion (K+) at a time period of 0-24 hr for dose 9 mg/kg; type: functional, Urine; how it was run: as §1
[4] = test system: Rattus norvegicus; experiment: Compound was evaluated for diuretic activity determined by the ability to induce electrolytic excretion (K+) at a time period of 0-5 hr for dose 27 mg/kg; type: functional, Urine; how it was run: as §1
[5] = test system: Rattus norvegicus; experiment: Compound was evaluated for diuretic activity determined by the ability to induce electrolytic excretion (K+) at a time period of 0-5 hr for dose 3 mg/kg; type: functional, Urine; how it was run: as §1
[6] = test system: Rattus norvegicus; experiment: Compound was evaluated for diuretic activity determined by the ability to induce electrolytic excretion (K+) at a time period of 0-5 hr for dose 81 mg/kg; type: functional, Urine; how it was run: as §1
[7] = test system: Rattus norvegicus; experiment: Compound was evaluated for diuretic activity determined by the ability to induce electrolytic excretion (K+) at a time period of 0-5 hr for dose 9 mg/kg; type: functional, Urine; how it was run: as §1
[8] = test system: Rattus norvegicus; experiment: Compound was evaluated for diuretic activity determined by the ability to induce electrolytic excretion (Na+) at a time period of 0-24 hr for dose 27 mg/kg; type: functional, Urine; how it was run: as §1
[9] = test system: Rattus norvegicus; experiment: Compound was evaluated for diuretic activity determined by the ability to induce electrolytic excretion (Na+) at a time period of 0-24 hr for dose 3 mg/kg; type: functional, Urine; how it was run: as §1
[10] = test system: Rattus norvegicus; experiment: Compound was evaluated for diuretic activity determined by the ability to induce electrolytic excretion (Na+) at a time period of 0-24 hr for dose 81 mg/kg; type: functional, Urine; how it was run: as §1
[11] = test system: Rattus norvegicus; experiment: Compound was evaluated for diuretic activity determined by the ability to induce electrolytic excretion (Na+) at a time period of 0-24 hr for dose 9 mg/kg; type: functional, Urine; how it was run: as §1
[12] = test system: Rattus norvegicus; experiment: Compound was evaluated for diuretic activity determined by the ability to induce electrolytic excretion (Na+) at a time period of 0-5 hr for dose 27 mg/kg; type: functional, Urine; how it was run: as §1
[13] = test system: Rattus norvegicus; experiment: Compound was evaluated for diuretic activity determined by the ability to induce electrolytic excretion (Na+) at a time period of 0-5 hr for dose 3 mg/kg; type: functional, Urine; how it was run: as §1
[14] = test system: Rattus norvegicus; experiment: Compound was evaluated for diuretic activity determined by the ability to induce electrolytic excretion (Na+) at a time period of 0-5 hr for dose 81 mg/kg; type: functional, Urine; how it was run: as §1
[15] = test system: Rattus norvegicus; experiment: Compound was evaluated for diuretic activity determined by the ability to induce electrolytic excretion (Na+) at a time period of 0-5 hr for dose 9 mg/kg; type: functional, Urine; how it was run: as §1
[16] = test system: Rattus norvegicus; experiment: Compound was evaluated for diuretic activity determined by the to induce electrolytic excretion (Cl-) at a time period of 0-24 hr for dose 81 mg/kg; type: functional, Urine; how it was run: as §1
[17] = test system: Rattus norvegicus; experiment: Compound was evaluated for diuretic activity determined by the ability to induce electrolytic excretion (Cl-) at a time period of 0-24 hr for dose 27 mg/kg; type: functional, Urine; how it was run: as §1
[18] = test system: Rattus norvegicus; experiment: Compound was evaluated for diuretic activity determined by the ability to induce electrolytic excretion (Cl-) at a time period of 0-24 hr for dose 3 mg/kg; type: functional, Urine; how it was run: as §1
[19] = test system: Rattus norvegicus; experiment: Compound was evaluated for diuretic activity determined by the ability to induce electrolytic excretion (Cl-) at a time period of 0-24 hr for dose 9 mg/kg; type: functional, Urine; how it was run: as §1
[20] = test system: Rattus norvegicus; experiment: Compound was evaluated for diuretic activity determined by the ability to induce electrolytic excretion (Cl-) at a time period of 0-5 hr for dose 3 mg/kg; type: functional, Urine; how it was run: as §1
[21] = test system: Rattus norvegicus; experiment: Compound was evaluated for diuretic activity determined by the ability to induce electrolytic excretion (Cl-) at a time period of 0-5 hr for dose 81 mg/kg; type: functional, Urine; how it was run: as §1
[22] = test system: Rattus norvegicus; experiment: Compound was evaluated for diuretic activity determined by the ability to induce electrolytic excretion (Cl-) at a time period of 0-5 hr for dose 9 mg/kg; type: functional, Urine; how it was run: as §1
[23] = test system: Rattus norvegicus; experiment: Compound was evaluated for diuretic activity determined by the ability to induce electrolytic excretion (K+) at a time period of 0-24 hr for dose 27 mg/kg; type: functional, Urine; how it was run: as §1
[24] = test system: Rattus norvegicus; experiment: Urine volumes was determined in Sprague-Dawley rats at time period of 0-5 hours at 27 mg/kg; type: functional
How it was run: (§2)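 Female Sprague-Dawley rats (160-170 g) were dosed orally at 3-81 mg/kg, with a placebo group. Housing was three rats per cage and three cages per dose. Urinary Na+, K+ and Cl- (mequiv × 100) and urine volume were measured over 0-5 h and 0-24 h.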

[25] = test system: Rattus norvegicus; experiment: Urine volumes was determined in Sprague-Dawley rats at time period of 0-5 hours at 3 mg/kg; type: functional; how it was run: as §2
[26] = test system: Rattus norvegicus; experiment: Urine volumes was determined in Sprague-Dawley rats at time period of 0-5 hours at 81 mg/kg; type: functional; how it was run: as §2
[27] = test system: Rattus norvegicus; experiment: Urine volumes was determined in Sprague-Dawley rats at time period of 0-5 hours at 9 mg/kg; type: functional; how it was run: as §2
[28] = test system: Rattus norvegicus; experiment: Compound was evaluated for diuretic activity determined by the ability to induce electrolytic excretion (Cl-) at a time period of 0-5 hr for dose 27 mg/kg; type: functional, Urine; how it was run: as §1
[29] = test system: Rattus norvegicus; experiment: Compound was evaluated for diuretic activity determined by the ability to induce electrolytic excretion (Cl-) at a time period of 0-24 hr for dose 81 mg/kg; type: functional, Urine; how it was run: as §1
[30] = test system: Rattus norvegicus; experiment: Urine volumes in Sprague-Dawley rats was determined at time period of 0-5 hours at 3 mg/kg; type: functional; how it was run: as §1
[31] = test system: Rattus norvegicus; experiment: Urine volumes in Sprague-Dawley rats was determined at time period of 0-5 hours at 81 mg/kg; type: functional; how it was run: as §1
[32] = test system: Rattus norvegicus; experiment: Urine volumes in Sprague-Dawley rats was determined at time period of 0-5 hours at 9 mg/kg; type: functional; how it was run: as §1
[33] = test system: Rattus norvegicus; experiment: Urine volumes in Sprague-Dawley rats was determined at time period of 0-5 hours at 27 mg/kg; type: functional; how it was run: as §1
[34] = test system: Canis familiaris; experiment: Compound was evaluated for percentage recovery from urine after administration of 0.1 mg/kg dose; type: functional, organism-based; design: dose 0.1 mg/kg; details: Canis lupus familiaris
How it was run: (§3)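 Catheterized mongrel dogs (average 14-16 kg, 6 per group) were given oral doses of 0.1-1.0 mg/kg. Urine was collected at 0-6 h and 6-24 h. Each 1-mL aliquot was partitioned between saturated Na2CO3 and ethyl acetate, and the organic phase was back-extracted into 0.5 N HCl. Amiloride in the acid phase was read spectrofluorometrically (excitation 365 nm, emission 420 nm). Results are mean ± SD, with % recovery.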

[35] = test system: Canis familiaris; experiment: Compound was evaluated for percentage recovery from urine after administration of 0.3 mg/kg dose; type: functional, organism-based; design: dose 0.3 mg/kg; details: Canis lupus familiaris; how it was run: as §3
[36] = test system: Rattus norvegicus; experiment: Compound was evaluated for diuretic activity to induce electrolytic excretion (Cl-) at a time period of 0-24 hr for dose 3 mg/kg; type: functional, Urine; how it was run: as §2
[37] = test system: Rattus norvegicus; experiment: Urine volumes was determined at time period of 0-5 hours for dose 27 mg/kg; type: functional; how it was run: as §2
[38] = test system: Rattus norvegicus; experiment: Urine volumes was determined at time period of 0-5 hours for dose 9 mg/kg; type: functional; how it was run: as §2
[39] = test system: Canis familiaris; experiment: Compound was evaluated for urinary levels (mg) after administration at time period
[40] = test system: Rattus norvegicus; experiment: Compound was evaluated for diuretic activity determined by the ability of to induce electrolytic excretion (Cl-) at a time period of 0-24 hr for dose 3 mg/kg; type: functional, Urine; how it was run: as §1
[41] = test system: Rattus norvegicus; experiment: Urine volumes in Sprague-Dawley rats was determined at time period of 0-5 hours dose 81 mg/kg; type: functional; how it was run: as §1
[42] = test system: Rattus norvegicus; experiment: Urine volumes in Sprague-Dawley rats was determined at time period of 0-5 hours dose 9 mg/kg; type: functional; how it was run: as §1
[43] = test system: Rattus norvegicus; experiment: Urine volumes in Sprague-Dawley rats was determined at time period of 0-5 hours dose 27 mg/kg; type: functional; how it was run: as §1
[44] = test system: Rattus norvegicus; experiment: Urine volumes in Sprague-Dawley rats was determined at time period of 0-5 hours dose 3 mg/kg; type: functional; how it was run: as §1
[45] = test system: Canis familiaris; experiment: Diuretic activity in mongrel dog was determined by the ability to induce electrolytic excretion (K+) at a time period of 0-5 hr after administration of 5 mg/kg dose.
[46] = test system: Canis familiaris; experiment: Diuretic activity in mongrel dog was determined by the ability to induce electrolytic excretion (CL-) at a time period of 0-5 hr after administration of 5 mg/kg dose.
[47] = test system: Canis familiaris; experiment: Diuretic activity in mongrel dog was determined by the ability to induce electrolytic excretion (Na+) at a time period of 0-5 hr after administration of 5 mg/kg dose.

Compound	Diuretic effect [1]	Diuretic effect [2]	Diuretic effect [3]	Diuretic effect [4]	Diuretic effect [5]	Diuretic effect [6]	Diuretic effect [7]	Diuretic effect [8]	Diuretic effect [9]	Diuretic effect [10]	Diuretic effect [11]	Diuretic effect [12]	Diuretic effect [13]	Diuretic effect [14]	Diuretic effect [15]	Diuretic effect [17]	Diuretic effect [19]	Diuretic effect [20]	Diuretic effect [21]	Diuretic effect [22]	further results
CN(C)c1nc(N)c(-c2nc(N)[n+](C)o2)nc1Cl.[I-]	114	68	97	6	2	5	2	299	185	389	224	100	55	154	60	209	169	37	95	35	Diuretic effect [16]: 322; Diuretic effect [18]: 153; Diuretic effect [23]: 62; Urine volume [24]: 29 mL; Urine volume [25]: 26 mL; Urine volume [26]: 31 mL; Urine volume [27]: 27 mL; Diuretic effect [28]: 56
C[n+]1oc(-c2nc(Cl)c(N)nc2N)nc1N.[I-]	139	96	92	4	3	7	2	389	281	433	296	104	17	135	79	277	204	28	95	39	Diuretic effect [18]: 203; Diuretic effect [29]: 326; Diuretic effect [23]: 89; Urine volume [30]: 25 mL; Urine volume [31]: 29 mL; Urine volume [32]: 25 mL; Urine volume [33]: 27 mL; Diuretic effect [28]: 49
N=C(N)NC(=O)c1nc(Cl)c(N)nc1N [AMILORIDE]	83	47	67	7	5	6	6	206	153	458	207	180	156	158	162	180	176	90	93	96	Recovery [34]: 41.4% and 40%; Recovery [35]: 29.3%; Diuretic effect [36]: 139; Diuretic effect [37]: 3.4; Diuretic effect [38]: 1; Diuretic effect [29]: 328; Diuretic effect [23]: 82; Urine volume [24]: 36 mL; Urine volume [25]: 35 mL; Urine volume [26]: 28 mL; Urine volume [27]: 33 mL; Diuretic effect [28]: 105; Urinary level [39]: 0.41 mg
Nc1noc(-c2nc(Cl)c(N)nc2N)n1	79	72	102	4	7	5	4	292	184	396	269	67	64	135	69	258	235	36	73	35	Recovery [34]: 36.2% and 22.4%; Recovery [35]: 24.2%; Diuretic effect [40]: 152; Diuretic effect [29]: 344; Diuretic effect [23]: 79; Urine volume [41]: 25 mL; Urine volume [42]: 28 mL; Urine volume [43]: 26 mL; Urine volume [44]: 24 mL; Diuretic effect [28]: 32; Urinary level [39]: 0.42 mg; Diuretic effect [45]: 0.9; Diuretic effect [46]: 4.3; Diuretic effect [47]: 6.5
